Active and inactive are the calls of the source. No cut-off for these calls is given here.
Experiments:
Heart [1] = assay: Reduction in coronary perfusion pressure in heart isolated from Wistar rat at highest concentration relative to control; format: functional; design: scale not given: the % may be the effect or the level left
How it was run: (§1)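 Rat hearts in Langendorff perfusion were exposed to 10 nM–10 μM. Coronary perfusion pressure, heart rate, LVDP and +dp/dt were recorded.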

[2] = Half life in Wistar rat at 0.3 mg/kg, iv measured up to 24 hrs by LC-MS analysis; format: ADME, organism-based; conditions: in vivo
[3] = Oral bioavailability in Beagle dog at 0.1 mg/kg measured up to 24 hrs by LC-MS analysis; format: ADME, organism-based, Canis lupus familiaris; conditions: in vivo
[4] = Activation of recombinant rat sGC expressed in CHO cells pretreated with ODQ for 3 hrs followed by compound treatment by luminescence assay; format: cell-based
Rattus norvegicus [5] = assay: In vivo activation of sGC in Wistar rate assessed as decrease in blood pressure at 0.03 to 0.1 mg/kg, iv administered as bolus injection; format: functional, organism-based; conditions: dose 0.03-0.1 mg/kg
How it was run: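 Anaesthetized rats received an iv bolus of 0.03 or 0.1 mg/kg, with or without ODQ pretreatment. Blood pressure and heart rate were recorded over time.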

Aorta = assay: Vasorelaxant activity in Chinchilla rabbit aortic ring assessed as inhibition of phenylephrine-induced contractions; format: functional, tissue-based; conditions: Oryctolagus cuniculus
[6] = Activation of recombinant rat sGC expressed in CHO cells by luminescence assay; format: cell-based; conditions: CHO
How it was run: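 Stable CHO reporter cell line overexpressing rat sGC; cGMP formation read as luminescence. EC50 from concentration–response. MEC taken as lowest concentration giving at least threefold increase in basal luminescence.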

Heart [7] = assay: Reduction in coronary perfusion pressure in heart isolated from Wistar rat; format: functional, tissue-based; conditions: dose 0.01-10 µM; how it was run: as §1
[8] = target: T1, Guanylate cyclase soluble subunit alpha-1 (Rattus norvegicus) (UniProt P19686); assay: Activation of recombinant rat sGC alpha1 subunit expressed in CHO cells assessed as induction of [32P-cGMP] formation by measuring efficacy using alpha-[32P-GTP] as substrate measured after 6 mins by luminescence assay relative to control; format: cell-based; conditions: filed as activator
T1 sequence (whole entry): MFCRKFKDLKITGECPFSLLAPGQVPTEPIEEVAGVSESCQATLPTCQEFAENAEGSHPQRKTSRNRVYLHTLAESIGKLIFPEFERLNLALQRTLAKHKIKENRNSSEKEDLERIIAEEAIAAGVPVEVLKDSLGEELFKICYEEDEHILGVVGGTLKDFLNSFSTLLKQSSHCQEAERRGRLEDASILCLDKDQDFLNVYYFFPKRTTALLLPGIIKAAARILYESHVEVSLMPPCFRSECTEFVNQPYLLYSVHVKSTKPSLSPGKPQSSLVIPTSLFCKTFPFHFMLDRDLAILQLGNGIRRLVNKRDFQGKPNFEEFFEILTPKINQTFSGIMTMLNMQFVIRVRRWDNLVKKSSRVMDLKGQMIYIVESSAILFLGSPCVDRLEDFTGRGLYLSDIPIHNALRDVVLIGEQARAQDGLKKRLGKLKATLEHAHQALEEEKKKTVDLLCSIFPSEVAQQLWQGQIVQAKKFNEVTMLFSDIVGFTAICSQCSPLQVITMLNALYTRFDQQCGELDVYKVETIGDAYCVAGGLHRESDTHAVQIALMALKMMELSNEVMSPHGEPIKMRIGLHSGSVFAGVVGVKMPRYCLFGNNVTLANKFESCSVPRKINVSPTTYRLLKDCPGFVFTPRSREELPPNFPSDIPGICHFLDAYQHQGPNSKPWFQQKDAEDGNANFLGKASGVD

Rattus norvegicus [9] = assay: Effect on blood pressure in normotensive Wistar rat at 1 to 3 mg/kg, po by radiotelemetry; format: functional, organism-based; conditions: dose 1-3 mg/kg
Rattus norvegicus [10] = assay: Reduction in blood pressure in spontaneous hypertensive Wistar rat at 0.3 to 3 mg/kg, po by radiotelemetry relative to control; format: functional; design: scale not given: the % may be the effect or the level left; conditions: dose 0.3-3 mg/kg
Rattus norvegicus [11] = assay: Effect on heart rate in spontaneous hypertensive Wistar rat at 0.1 mg/kg, po by radiotelemetry; format: functional, organism-based
How it was run: (§2)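 Spontaneously hypertensive rats were given single oral doses of 0.1–3.0 mg/kg. Mean arterial pressure and heart rate were monitored for at least 24 h post dose, as % change.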

Rattus norvegicus [12] = species on record: Rattus norvegicus; assay: Effect on left ventricular diastolic pressure in Wistar rat; format: functional; how it was run: as §1
[13] = target: T1, Guanylate cyclase soluble subunit alpha-1 (Rattus norvegicus); assay: Activation of recombinant rat sGC alpha1 subunit expressed in CHO cells assessed as induction of [32P-cGMP] formation by measuring fold change at 100 uM using alpha-[32P-GTP] as substrate measured after 6 mins by luminescence assay; conditions: filed as activator
How it was run: (§3)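 Highly purified recombinant sGC enzyme was tested for stimulation of cGMP production across 0.01 to 100 μM of compound. The read-out was fold activation over basal enzyme activity. The method followed earlier published sGC stimulator/activator characterization.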

Rattus norvegicus [14] = assay: Increase in heart rate in spontaneous hypertensive Wistar rat at 0.1 to 3 mg/kg, po by radiotelemetry relative to control; format: functional; conditions: dose 0.1-3 mg/kg; how it was run: as §2
Saphenous artery = assay: Vasorelaxant activity in Chinchilla rabbit saphenous artery assessed as inhibition of phenylephrine-induced contractions; format: functional, tissue-based; conditions: Oryctolagus cuniculus
[15] = Blood clearance in Beagle dog at 0.3 mg/kg, iv measured up to 24 hrs by LC-MS analysis; format: ADME, organism-based, Canis lupus familiaris; conditions: whole blood
Rattus norvegicus [16] = assay: Reduction in blood pressure in normotensive Wistar rat at 10 mg/kg, po by radiotelemetry relative to control; format: functional; design: scale not given: the % may be the effect or the level left
How it was run: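 Conscious normotensive rats with telemetric implants received oral doses of 1, 3 or 10 mg/kg. Mean arterial pressure and heart rate were recorded continuously beyond 24 h.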

[17] = Half life in cynomolgus monkey at 0.1 mg/kg, iv measured up to 24 hrs by LC-MS analysis; format: ADME, organism-based, Macaca fascicularis; conditions: in vivo
CHO = assay: Activation of recombinant rat sGC expressed in CHO cells in presence of NO-donor S-nitroso N-acetyL-penicillamine by luminescence assay; format: cell-based; conditions: filed as activator
How it was run: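 Rat sGC-overexpressing CHO reporter cells were treated with test compound combined with NO donor SNAP, and the luminescence signal was read.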

Coronary artery = assay: Vasorelaxant activity in porcine coronary artery assessed as inhibition of U-46619-induced contractions; format: functional, tissue-based; conditions: Sus scrofa
[18] = target: T1, Guanylate cyclase soluble subunit alpha-1 (Rattus norvegicus); assay: Activation of recombinant rat sGC alpha1 subunit expressed in CHO cells assessed as induction of [32P-cGMP] formation by measuring fold change at 0.01 uM using alpha-[32P-GTP] as substrate measured after 6 mins by luminescence assay; conditions: filed as activator; how it was run: as §3
Rattus norvegicus [19] = assay: Effect on blood pressure in spontaneous hypertensive Wistar rat at 0.1 mg/kg, po by radiotelemetry; format: functional, organism-based; how it was run: as §2
[20] = Volume of distribution at steady state in cynomolgus monkey at 0.1 mg/kg, iv measured up to 24 hrs by LC-MS analysis; format: ADME, organism-based, Macaca fascicularis; conditions: in vivo, read-out: Vdss
Rattus norvegicus [21] = assay: In vivo activation of sGC in po dosed renin-transgenic rat carrying [RenTG(mRRen2)27] gene assessed as decrease in mortality pretreated with NO-synthase inhibitor L-NAME followed by compound administration twice daily for 21 days and measured on day 1, 8 and 15; format: functional, organism-based; conditions: dose 1-10 mg/kg, time 21.0 day
How it was run: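 L-NAME-treated renin transgenic rats were dosed at 1, 3 or 10 mg/kg BID, with placebo controls (n = 24 placebo, 18 per dose). Mortality was recorded.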

Rattus norvegicus [22] = assay: Cardioprotective activity in renin-transgenic rat carrying [[…]] gene assessed as reduction in heart hypertrophy at 1 to 10 mg/kg, po bid for 21 days; format: functional, organism-based; conditions: dose 1-10 mg/kg, time 21.0 day

In the case of `C[C@H]([C@H](C(=O)Nc1cc([C@@H](CC(=O)O)C2CC2)ccc1Cl)c1ccc(Cl)cc1)C(F)(F)F` [RUNCACIGUAT], the Activity (Heart [1]) is reported as 45%, the half-life [2] is reported as 7.5 h and the bioavailability [3] is reported as 48%. The EC50 [4] was 2.1 nM, the Activity (Rattus norvegicus [5]) was “Dose-Dependent Effect” and the IC50 (Aorta) was 39 nM. For the same molecule, the EC50 [6] was 11.2 nM, the Activity (Heart [7]) was “Dose-Dependent Effect” and the Efficacy [8] was 58%. For the same molecule, the Activity (Rattus norvegicus [9]) was “inactive”, the Activity (Rattus norvegicus [10]) was 5% and the Activity (Rattus norvegicus [11]) was “inactive”. For the same molecule, the Activity (Rattus norvegicus [12]) was “inactive”, the fold change (FC) [13] was 9.3 and the Activity (Rattus norvegicus [14]) was “<=20%”. For the same molecule, the IC50 (Saphenous artery) was 199 nM, the clearance [15] was 23.3 mL/min/kg and the Activity (Rattus norvegicus [16]) was “<=15%”. For the same molecule, the half-life [17] was 10 h, the Activity (CHO) was “Active” and the IC50 (Coronary artery) was 137 nM. For the same molecule, the fold change (FC) [18] was 2.6, the Activity (Rattus norvegicus [19]) was “inactive” and the Vd [20] was 1.4 L/kg. For the same molecule, the Activity (Rattus norvegicus [21]) was “Dose-Dependent Effect” and the Activity (Rattus norvegicus [22]) was “Active”.
